Data set [1] is described as follows: folding enthalpy; higher = less favourable; fluorescence melt of hairpins on a sequencing array, two-state fit. As to conditions: sodium 0.088 M. In outline: (§1)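 Melting temperature and folding enthalpy were derived from bootstrapped two-state fits. The fitted temperatures were raised by 9.35 °C to agree with UV melts, and four replicates were combined by inverse variance. The underlying data were Cy3 fluorescence images of library hairpins, with annealed Cy3 and quencher oligos, on a sequenced MiSeq flow cell in 50 mM Na-HEPES pH 8.0, 25 mM NaCl, taken in 2.5 °C steps up to 60 °C, normalised to pre-quench Cy3 and to control constructs.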

Data set [2] can be described thus: melting temperature; fluorescence melt of hairpins on a sequencing array, two-state fit, raised by 9.35 °C to match UV melts. As to conditions: sodium 0.088 M. The procedure, abridged: as §1

These results are taken from the array DNA melting data of Ke et al. (doi:10.1101/2024.01.08.574731).

GAAGGGGGAAACCTCTTC ((((.((....)).)))): the folding enthalpy in data set [1] is -27.7 kcal/mol. Besides, the Tm in data set [2] is 43.1 °C.
For the sequence GAAGGGGGAAACTCCTTC (((((.(....).))))), in data set [1], the folding enthalpy was -25.6 kcal/mol. The Tm in data set [2] came to 45.6 °C.
Consider GAAGGTGCGAAAGCATTC (((..(((....)))))), for which the folding enthalpy in data set [1] was -6.16 kcal/mol. The Tm in data set [2] was found to be 18.4 °C.
As to GAAGGTGGAAACACCTTC (((((((....))))))), in data set [1], the folding enthalpy was -37.7 kcal/mol. Further, the Tm in data set [2] came to 64.6 °C.
Turning to GAAGGTGGAAACATCTTC ((((.((....)).)))), the folding enthalpy in data set [1] is -30.8 kcal/mol. Further, the Tm in data set [2] is 41.6 °C.
On to GAAGGTGGAAACGTCTTC ((((..(....)..)))), for which the folding enthalpy in data set [1] is -33 kcal/mol. In data set [2], the Tm turned out to be 36.2 °C.
GAAGTACGAAAGTAGTTC (((.(((....))).))): in data set [1], the folding enthalpy is -34.8 kcal/mol. In addition, the Tm in data set [2] amounted to 46.8 °C.
For GAAGTACGAAAGTATTTC (((.(((....))).))) the same measures were -28.9 kcal/mol and 40.5 °C.
As for GAAGTAGGAAACTGCTTC ((((.((....)).)))), the folding enthalpy in data set [1] is -34.4 kcal/mol. Besides, the Tm in data set [2] came out at 43.3 °C.
As for GAAGTCCGAAAGGAATTC (((.(((....))).))), in data set [1], the folding enthalpy is -30.9 kcal/mol. Further, in data set [2], the Tm was determined as 50.1 °C.
For GAAGTGACGAAAGTCTTC (((..(((....)))))) the same measures were -8.64 kcal/mol and 27.8 °C.
Turning to GAAGTGCGAAAGCAATTC (((.(((....))).))), in data set [1], the folding enthalpy is -28.2 kcal/mol. Besides, the Tm in data set [2] worked out at 52.8 °C.
As for GAAGTGGGAAACTACTTC (((((.(....).))))), the folding enthalpy in data set [1] was -37.4 kcal/mol. Further, the Tm in data set [2] was 43.1 °C.
For GAAGTGGGAAACTGCTTC ((((..(....)..)))), in data set [1], the folding enthalpy was -26.1 kcal/mol. The Tm in data set [2] was 39.6 °C.
For GAAGTTGGAAACAACTCC (.(((((....))))).), the folding enthalpy in data set [1] was -19.2 kcal/mol. For the same sequence, in data set [2], the Tm was 34.1 °C.
For GAAGTTGGAAACAATTTC (((.(((....))).))) the same measures were -20.4 kcal/mol and 35 °C.
On to GAAGTTGGAAACGACTTC (((((.(....).))))), for which, in data set [1], the folding enthalpy was -39 kcal/mol. In addition, the Tm in data set [2] was found to be 47.4 °C.
Consider GAATAAGGAAACTTGTTC (((.(((....))).))), for which the folding enthalpy in data set [1] was -17 kcal/mol. Besides, the Tm in data set [2] was determined as 29.6 °C.
For GAATACGAAAGTATTTC ((((((....))).))) the same measures were -15.8 kcal/mol and 38.3 °C.
With GAATACGCGAAAGCGTTC (((..(((....)))))), the folding enthalpy in data set [1] was -7.08 kcal/mol. In addition, in data set [2], the Tm came to 26.7 °C.
Take GAATACGGAAACGTACTC ((.((((....)))).)): the folding enthalpy in data set [1] is -9.11 kcal/mol. Further, the Tm in data set [2] is 28.4 °C.
GAATATGGAAACATGTTC (((.(((....))).))): in data set [1], the folding enthalpy is -32.6 kcal/mol. Also, the Tm in data set [2] was determined as 37.6 °C.
For GAATCAGGAAACTGATCC (.(((((....))))).) the same measures were -15.4 kcal/mol and 32.6 °C.
As for GAATCAGGAAACTGGTTC (((.(((....))).))), the folding enthalpy in data set [1] is -31.2 kcal/mol. Besides, the Tm in data set [2] worked out at 42.6 °C.
For the sequence GAATCCCGAAAGGGCTTC (((.(((....))).))), the folding enthalpy in data set [1] was -19.1 kcal/mol. Besides, the Tm in data set [2] amounted to 41.9 °C.
On to GAATCCCGAAAGGGTTC (((.(((....)))))), for which the folding enthalpy in data set [1] was -17.9 kcal/mol. In data set [2], the Tm turned out to be 48.1 °C.
As to GAATCCGAAAGGATTTTC ((((((....)))..))), the folding enthalpy in data set [1] was -15.7 kcal/mol. Also, in data set [2], the Tm worked out at 48.9 °C.
In the case of GAATCCGGAAACGGACTC ((.((((....)))).)), the folding enthalpy in data set [1] is -17.9 kcal/mol. In data set [2], the Tm was 36.2 °C.
For GAATCGGGAAACCGATCC (.(((((....))))).) the same measures were -15.6 kcal/mol and 39 °C.
For the sequence GAATGAGAAATCATTC ((((((....)))))), in data set [1], the folding enthalpy is -26.8 kcal/mol. For the same sequence, in data set [2], the Tm is 43 °C.
For GAATGAGGAAACTTATTC ((((.((....)).)))) the same measures were -20.4 kcal/mol and 29.6 °C.
Turning to GAATGCCGAAAGGCGTTC (((.(((....))).))), in data set [1], the folding enthalpy is -27.7 kcal/mol. Besides, in data set [2], the Tm worked out at 61.6 °C.
Consider GAATGCGAAAGCAAATTC ((((((....)))..))), for which the folding enthalpy in data set [1] was -18.9 kcal/mol. Also, the Tm in data set [2] is 33.6 °C.
GAATGCGAAAGCACATTC ((((((....)))..))): the folding enthalpy in data set [1] was -13.2 kcal/mol. Also, in data set [2], the Tm is 31.3 °C.
GAATGCGAAAGCACCTTC ((((((....)))..))): the folding enthalpy in data set [1] was -11.2 kcal/mol. The Tm in data set [2] turned out to be 33.2 °C.
Turning to GAATGCGAAAGCAGATTC ((((((....)))..))), in data set [1], the folding enthalpy was -15.6 kcal/mol. Moreover, the Tm in data set [2] worked out at 43.2 °C.
For the sequence GAATGCGGAAACGCATCC (.(((((....))))).), the folding enthalpy in data set [1] is -11.6 kcal/mol. Further, the Tm in data set [2] worked out at 42.5 °C.
Regarding GAATGCGGAAACGCGTTC (((.(((....))).))), in data set [1], the folding enthalpy is -37.5 kcal/mol. For the same sequence, the Tm in data set [2] was determined as 54.2 °C.
Take GAATGGAAACATTC (((((....))))): in data set [1], the folding enthalpy was -24.9 kcal/mol. In data set [2], the Tm is 40.6 °C.
On to GAATGGCGAAAGCCGTTC (((.(((....))).))), for which the folding enthalpy in data set [1] was -22.4 kcal/mol. Moreover, in data set [2], the Tm was determined as 58.1 °C.
In the case of GAATGGCGAAAGCCTTTC (((.(((....))).))), the folding enthalpy in data set [1] was -21 kcal/mol. In data set [2], the Tm was found to be 47.2 °C.
As for GAATGGGAAACCATTC ((((((....)))))), the folding enthalpy in data set [1] is -37.9 kcal/mol. In data set [2], the Tm was determined as 51.7 °C.
Take GAATGGGGAAACCTATTC ((((.((....)).)))): the folding enthalpy in data set [1] is -31.6 kcal/mol. Also, the Tm in data set [2] came to 37.9 °C.
For GAATGGGGAAACCTGTTC (((..((....))..))) the same measures were -13.1 kcal/mol and 29.9 °C.
For GAATTACGAAAGTACTTC (((.(((....))).))) the same measures were -20.1 kcal/mol and 32.5 °C.
With GAATTACGAAAGTAGTTC (((.(((....))).))), in data set [1], the folding enthalpy was -31.5 kcal/mol. In data set [2], the Tm was 42.6 °C.
Take GAATTCGCGAAAGCGTTC (((..(((....)))))): the folding enthalpy in data set [1] was -6.23 kcal/mol. Further, the Tm in data set [2] worked out at 19.9 °C.
For GAATTCGGAAACGAATCC (.(((((....))))).) the same measures were -16.6 kcal/mol and 36.8 °C.
Turning to GAATTCGGAAACGAATTC (((((((....))))))), the folding enthalpy in data set [1] is -35 kcal/mol. In addition, in data set [2], the Tm was 58.6 °C.
Consider GAATTCGGAAACGGATTC ((((.((....)).)))), for which the folding enthalpy in data set [1] is -36.2 kcal/mol. Moreover, the Tm in data set [2] was determined as 45.4 °C.
Turning to GAATTGGGAAACCAATCC (.(((((....))))).), the folding enthalpy in data set [1] was -14.6 kcal/mol. The Tm in data set [2] was found to be 29.8 °C.
The matching figures for GAATTGGGAAACCAGTTC (((.(((....))).))): -30.1 kcal/mol and 39.4 °C.
With GACAAAGCGAAAGCTGTC (((..(((....)))))), the folding enthalpy in data set [1] was -19.7 kcal/mol. For the same sequence, the Tm in data set [2] is 50.6 °C.
For GACAACACGAAAGTGGTC (((..(((....)))))) the same measures were -16 kcal/mol and 39.8 °C.
Take GACAACGAAAGTTAAGTC ((((((....)))..))): the folding enthalpy in data set [1] was -14.7 kcal/mol. In addition, the Tm in data set [2] turned out to be 33.2 °C.
Turning to GACAACGAAAGTTGAGTC ((((((....)))..))), in data set [1], the folding enthalpy is -11.2 kcal/mol. For the same sequence, in data set [2], the Tm came out at 34.8 °C.
As to GACAACGAAAGTTGGGTC ((((((....)))..))), the folding enthalpy in data set [1] is -15.7 kcal/mol. The Tm in data set [2] stood at 49.8 °C.
For GACAAGACGAAAGTCGTC (((..(((....)))))), in data set [1], the folding enthalpy was -13.1 kcal/mol. In addition, the Tm in data set [2] was determined as 40.8 °C.
As to GACAAGCGAAAGCTAGTC (((.(((....))).))), the folding enthalpy in data set [1] is -23 kcal/mol. Moreover, the Tm in data set [2] was determined as 52 °C.
Turning to GACAAGGCGAAAGCCGTC (((..(((....)))))), the folding enthalpy in data set [1] was -8.66 kcal/mol. Moreover, in data set [2], the Tm was 40.9 °C.
Regarding GACAAGGGAAACCTTGCC (.(((((....))))).), the folding enthalpy in data set [1] was -14.8 kcal/mol. In addition, the Tm in data set [2] was 42 °C.
In the case of GACAATGAAAATTGTC ((((((....)))))), in data set [1], the folding enthalpy was -31.3 kcal/mol. In addition, the Tm in data set [2] turned out to be 51.6 °C.
Turning to GACACAACGAAAGTTGTC (((..(((....)))))), the folding enthalpy in data set [1] was -9.73 kcal/mol. The Tm in data set [2] stood at 38.7 °C.
The matching figures for GACACACCGAAAGGTGTC (((..(((....)))))): -8 kcal/mol and 37.3 °C.
In the case of GACACAGCGAAAGCTGTC (((..(((....)))))), the folding enthalpy in data set [1] was -8.05 kcal/mol. Moreover, the Tm in data set [2] amounted to 32.3 °C.
For GACACAGGAAACTGTACC (..((((....))))..) the same measures were -11.1 kcal/mol and 25.1 °C.
Take GACACAGGAAACTGTGTC (((((((....))))))): in data set [1], the folding enthalpy is -47.9 kcal/mol. Besides, in data set [2], the Tm turned out to be 62.5 °C.
For GACACCGAAAGGTAAGTC ((((((....)))..))) the same measures were -20.2 kcal/mol and 38.5 °C.
In the case of GACACCGAAAGGTGCGTC ((((((....)))..))), the folding enthalpy in data set [1] was -10.2 kcal/mol. For the same sequence, the Tm in data set [2] came to 45.7 °C.
In the case of GACACGGGAAACCATGTC ((((.((....)).)))), the folding enthalpy in data set [1] was -32.9 kcal/mol. For the same sequence, in data set [2], the Tm was found to be 39.9 °C.
The matching figures for GACACGGGAAACCGTGCC (.(((((....))))).): -13.8 kcal/mol and 48.4 °C.
For GACACTGGAAACAGTACC (..((((....))))..) the same measures were -13 kcal/mol and 24.2 °C.
Turning to GACACTGGAAACAGTATC ((.((((....)))).)), the folding enthalpy in data set [1] is -17.6 kcal/mol. The Tm in data set [2] was determined as 30.4 °C.
